Hits are enriched below; roughly 9.3% of the tested compounds scored in any of these assays.
PostGolgi ctrl = growth of the yeast control strain, post-Golgi counter-screen. efflux-deficient yeast background strain, growth absorbance A615, 16 h. inhibition, % at 10 µM. actives 5% (n = 98,000). AID 738
D1 allo mod = D1 dopamine receptor (human) allosteric modulation; HEK293 D1, CRE-luciferase, dopamine EC30 potentiation; actives deviate in either direction; actives 5.9% (n = 58,000); B-score at 10 µM; AID 641;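 active = luminescence count or its row- and column-corrected plate score outside the 99.7% band of the plate's sample wells, on either side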
Target sequence (P21728 whole entry, looked up): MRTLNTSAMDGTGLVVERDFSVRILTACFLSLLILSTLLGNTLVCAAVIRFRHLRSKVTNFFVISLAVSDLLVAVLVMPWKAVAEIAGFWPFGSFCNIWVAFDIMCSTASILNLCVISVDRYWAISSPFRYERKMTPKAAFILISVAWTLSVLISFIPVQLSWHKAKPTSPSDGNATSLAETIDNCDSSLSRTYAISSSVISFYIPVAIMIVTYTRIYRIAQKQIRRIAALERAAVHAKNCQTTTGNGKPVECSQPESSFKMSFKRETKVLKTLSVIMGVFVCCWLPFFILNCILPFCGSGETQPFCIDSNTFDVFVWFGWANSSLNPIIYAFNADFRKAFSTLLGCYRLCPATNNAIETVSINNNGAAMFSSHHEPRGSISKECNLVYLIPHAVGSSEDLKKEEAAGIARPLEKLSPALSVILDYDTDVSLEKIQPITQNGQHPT
Ecoli tolC = E. coli tolC mutant growth inhibition; E. coli BW25113 tolC mutant growth, OD615; actives 2.2% (n = 65,000); growth inhibition, % at 10 µM (by protocol);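 active = growth inhibition at or above a cutoff equal to the mean over every tested compound plus 3 SD, cut at about 60% in these data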;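 note: growth measured after 20 h incubation at 37 °C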
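Doses: one dose of 10 µM final / Material: E. coli BW25113 ΔtolC::kan, tolC deletion mutant strain / Buffer or medium: LB with kanamycin 50 µg/mL / Evaluation: percent growth inhibition / Detection: optical density read at 615 nm / Incubation: 37 °C, 20 h exposure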
PostGolgi yeast = growth inhibition of a yeast mutant, post-Golgi transport screen; inhibition, % at 10 µM; post-Golgi transport phenotypic cell assay; actives 0.9% (n = 98,000);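 note: yeast cells grown in 1536-well plates; yeast grown about 18 h at 30C before absorbance read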
DAT uptake mod = changed human dopamine transporter uptake under cocaine IC80; Q01959; LLC-PK1 hDAT cells, [14C]-dopamine uptake with cocaine IC80; actives deviate in either direction; B-score at 10 µM; actives 1.3% (n = 110,000); AID 449768;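 active = Z score or B-score, a plate-position-corrected score, falls beyond the plate's 99.7% confidence bounds, in either direction; inactive = both scores lie inside the 99.7% bounds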;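 note: scored against the spread of the other compound wells on the same plate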
Ecoli WT expand = growth inhibitors of E. coli BW25113 wild type | OD600 absorbance | growth inhibition, % at 100 µM | actives 0.15% (n = 98,000);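 active = growth inhibition above about 50% at one test dose, limit read from the data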;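 note: growth measured after 20 h incubation at 37 °C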
Active calls of the source: *; . = no result shown. Cut-off read from the data, not from the text of the source, unless noted: active = inhibition above about 30%; inactive = the rest.

SMILES	PostGolgi ctrl	D1 allo mod	Ecoli tolC	PostGolgi yeast	DAT uptake mod	Ecoli WT expand
O=C(NCc1ccc2[nH]c3c(c2c1)CCCC3)N1CCOCC1	30.1*	.	-7.2	21.3	-0.453	1.0
CCN(Cc1ccccc1)C(c1ccncc1)c1nnnn1C(C)(C)C (stereo not drawn)	39.6*	0.0133	12.7	13.6	0.0562	-1.0
O=C(c1c(F)c(F)c(F)c(F)c1F)N1CCc2ccccc21	.	0.0791	-10.4	.	0.126	.
CCCN1Cc2cccc(C(=O)NCc3ccccc3OC)c2C1=O	6.8	.	.	-1.7	2.22	14.0
O=C(Nc1ccc2nc(-c3cccs3)[nH]c2c1)c1cccs1	-11.8	-0.495	19.5	-0.5	-0.00358	-3.0
CCOc1ccccc1C1CC(=O)Nc2cc3c(cc21)OCCO3 (stereo not drawn)	7.7	2.47	11.5	6.7	-0.663	-5.0
Cn1c(=O)[nH]c(=O)c2c1nc(CN1CCN(Cc3ccccc3)CC1)n2CC(N)=O	8.9	0.456	-9.7	0.6	0.575	-1.0
Cc1ccc(-n2cc3c(-c4cccc(Br)c4)nnc(C)c3n2)cc1	41.1*	.	.	98.7*	1.23	-10.0
CCOc1ccc(CN(C(=O)c2oc3cc(C)ccc3c2C)C2CCS(=O)(=O)C2)cc1 (stereo not drawn)	35.3*	.	.	4.2	0.0501	-6.0
O=C1C(=O)N(CCCN2CCOCC2)C(c2ccccn2)/C1=C(\O)c1ccc2c(c1)OCCO2 (stereo not drawn)	.	-0.365	-17.5	.	.	.
COc1ccc(-c2cc(C(=O)Nc3cc(OC)cc(C(=O)Nc4cccc(C(F)(F)F)c4)c3)[nH]n2)cc1	.	.	.	.	-0.265	.
Cc1cc(NC(=O)NC2CCCN2S(=O)(=O)c2ccc(Cl)cc2)no1 (stereo not drawn)	13.2	-0.789	-6.4	5.2	0.49	1.0
CC1CCN(C(=O)C2CCN(S(=O)(=O)c3cccc4nonc34)CC2)CC1	31.5*	.	.	8.1	0.961	0.0
C#CCNC(=O)C1=C[C@H](C)[C@@H](CCCO)[C@H](OCC)O1	.	.	.	.	-0.828	.
Cc1cc(C)n2nc(SCc3nnc(SCc4ccccc4)s3)nc2n1	38.6*	.	.	5.9	2.37	0.0
CCOc1cc(C2/C(=C(/O)c3ccc(OC(C)C)cc3)C(=O)C(=O)N2CCCOC)ccc1O (stereo not drawn)	4.8	-0.895	-13.0	0.5	0.785	5.0
CCOC(=O)c1cc(-c2ccccc2)sc1NC(=O)c1ccc(OC)cc1	1.3	.	.	4.4	-0.165	-9.0
COc1cccc(N=Cc2c[nH][nH]c2=O)c1	-7.3	.	.	15.3	-7.69*	2.0
CC(C)N1CCC2(CC1)N=C(c1ccc3c(c1)OCO3)CC(c1cc(Cl)ccc1O)N2 (stereo not drawn)	50.1*	.	100.0*	15.0	0.218	29.0
CCOC(=O)C1=C(C)NC2=C(C(=O)CC(C)(C)C2)C1c1cccc(C)n1 (stereo not drawn)	1.7	0.815	-10.5	2.9	-1.01	9.0
O=C(CCCn1c(=O)[nH]c2cc(Cl)ccc2c1=O)NC1CCCCCC1	-6.8	.	.	-3.8	-0.61	-2.0
CN(C[C@H](Cc1ccccc1)N(C[C@H](c1ccccc1)N(CCc1ccccc1)N=O)N=O)N=O	.	.	.	.	0.186	.
O=C(Nc1cc(C(F)(F)F)ccc1-n1cncn1)c1ccc(-c2ccccc2)cc1	13.0	.	.	76.3*	.	-19.0
Cc1nn(Cc2ccccc2)c(C)c1C(=O)OCC(=O)c1cc(C)n(C2CC2)c1C	-3.1	-0.371	65.3*	-7.3	1.35	-6.0
O=C(O)c1cc(-c2ccccc2)nc2ccccc12	.	1.03	-2.4	.	-0.318	.
SMILES	PostGolgi ctrl	D1 allo mod	Ecoli tolC	PostGolgi yeast	DAT uptake mod	Ecoli WT expand
Cc1cccc(-c2nc(CS(=O)CC(=O)NCCCSC3CCCCC3)c(C)o2)c1 (stereo not drawn)	15.7	0.596	72.7*	6.8	0.844	-16.0
Fc1ccccc1COc1cccc(/C=N/n2cnnc2)c1	12.9	1.35	12.7	2.6	0.353	0.0
Cc1cccc(NS(=O)(=O)c2ccc(C3CCCCC3)cc2)c1	49.9*	.	.	-5.5	-0.135	-7.0
Cc1ccccc1OCC(=O)Nc1ccc(N2CCN(S(C)(=O)=O)CC2)cc1	10.3	0.477	-21.9	3.1	-8.1*	-4.0
N/C(Cc1ccc(Cl)cc1)=N\OC(=O)c1ccccc1	45.5*	.	.	-0.9	0.596	1.0
C=C(C)C(=O)Nc1cccc(C2=NOC3(C2)C[C@H](C(N)=O)N(C(=O)c2ccccc2C(=O)c2ccccc2)C3)c1 (stereo partly drawn)	.	.	.	.	1.07	.
CCCN1C(=O)/C(=C/c2ccc(C)o2)SC1=Nc1ccc(OC)cc1	8.5	.	.	3.5	0.197	-7.0
O=[N+]([O-])c1ccc(Sc2nc3ccccc3o2)c([N+](=O)[O-])c1	91.2*	.	.	4.8	-0.115	23.0
Cc1ccc(CNC(=O)CN(Cc2ccccc2)S(C)(=O)=O)cc1	.	.	.	.	-0.149	.
COC(=O)c1c(C)[nH]c(C)c1C(=O)c1ccccc1Cc1ccccc1	.	.	.	.	0.411	.
COc1ccc(Cc2nnc(SCC(=O)Nc3ncc(C)s3)o2)cc1	9.7	1.13	-4.1	-2.0	-0.000612	-2.0
Cc1ocnc1C(=O)Nc1ccc(Cl)cc1	9.9	-1.89*	-8.3	5.7	1.9	6.0
Cn1c(=O)c2c3c(sc2n2c(SCC(N)=O)nnc12)CC(C(C)(C)C)CC3 (stereo not drawn)	11.3	.	12.3	2.8	0.555	6.0
CCCCN(C)S(=O)(=O)c1ccc(C(=O)Nc2nnc(-c3cccs3)o2)cc1	7.3	1.87	100.0*	14.6	-0.00657	1.0
CCn1cc(C(=O)NCc2ccccc2)c(=O)c2cc(F)c(N3CCN(C(=O)c4ccco4)CC3)cc21	29.9	.	.	-0.7	2.03	45.0
CCOC(=O)c1c(N)sc2c(OC)c(Br)ccc12	44.2*	0.235	100.0*	15.9	-0.419	4.0
Clc1ccc(/C=N/NC(=Nc2ccccc2)c2ccccn2)c(Cl)c1	36.6*	.	.	-0.2	.	-22.0
CC(NC(=O)CSc1nnc(CC(=O)Nc2ccc(Cl)c(Cl)c2)n1C)c1ccccc1 (stereo not drawn)	9.0	.	.	-4.7	-0.000714	0.0
CC[C@@H]1CC=C[C@H]2[C@H]1C(=O)N(Cc1ccccc1)[C@H]2c1ccc2ccccc2c1	.	.	.	.	-0.887	.
COC1(OC)C=CC(=O)C=C1NC(=O)c1ccccc1OC(C)=O	.	.	.	.	-0.352	.
CCOC(=O)N1CCN(C(=O)COc2ccc(S(=O)(=O)Nc3ccc(OCC)cc3)cc2)CC1	5.0	-0.0482	67.9*	15.1	1.33	0.0
CC1CCN(S(=O)(=O)c2cccc(C(=O)NCc3ccco3)c2)CC1	.	.	.	.	-0.276	.
O=C(Nc1cc(Cl)ccc1O)C1CCCO1 (stereo not drawn)	37.7*	-0.216	-11.7	-2.4	0.424	8.0
CCn1c(Cc2ccc(OC)cc2)nnc1SCC(=O)NC1CCCCC1	31.0*	0.01	-3.8	7.4	0.559	-4.0
C=CCn1c(SCc2c(F)cccc2Cl)nnc1-c1ccco1	6.8	0.0281	42.9	-3.6	-0.71	8.0
Cc1cccc(NC(=O)C2CCCN2S(=O)(=O)c2cccc3cccnc23)c1 (stereo not drawn)	20.0	0.72	11.2	-2.4	1.22	-2.0
O=C(NN=C1C2CC3CC(C2)CC1C3)c1cc(Cl)ccc1O	-0.8	.	.	-0.5	0.0456	-5.0
